Consider 14 compounds from ChEMBL document CHEMBL3425440, “ent-Kaurane Diterpenoids from Chinese Liverworts and Their Antitumor Activities through Michael Addition As Detected in Situ by a Fluorescence Probe” (J Med Chem, 2015).

In one test the test system is MDA-MB-231. The test is described as follows: Cytotoxicity against human MDA-MB-231 cells assessed as cell viability after 24 hrs by MTT assay. Type of test: functional, cell-based. The conditions noted are these: MDA-MB-231, 24 h. The method in brief:
(§1)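 Cells grown to about 50−70% confluence at 37 °C, 5% CO2, then exposed to compounds 24 h (DMSO vehicle control, cisplatin positive control). MTT (5 mg/mL stock) added for 4 h, formazan dissolved in DMSO, absorbance read at 570 nm. IC50 derived from percent viability; at least three independent experiments, mean ± SD.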

In the next test the test system is K562. The test is described as follows: Cytotoxicity against human K562 cells assessed as cell viability after 24 hrs by MTT assay. The format is functional, cell-based. The conditions noted are these: K562, 24 h. The method in brief: as §1
On the technique in general: Tetrazolium assays rely on reduction of a dye to a coloured formazan, in cell work by metabolically active cells.

Test [1] can be described thus: Cytotoxicity against human SH-SY5Y cells assessed as cell viability after 24 hrs by MTT assay. The format is functional, cell-based. The method in brief:
as §1

Test [2] is described as follows: Cytotoxicity against human A172 cells assessed as cell viability after 24 hrs by MTT assay. The format is functional, cell-based. The conditions noted are these: A 172, 24 h. The method in brief: as §1
The nature of test [3]: Cytotoxicity against human RWPE1 cells assessed as cell viability after 24 hrs by MTT assay. The format is cell-based. The conditions noted are these: RWPE-1, 24 h. In a few lines: as §1
In a further test the test system is DU-145. The test is described as follows: Cytotoxicity against human DU145 cells assessed as cell viability after 24 hrs by MTT assay. The format is functional, cell-based. The conditions noted are these: DU-145, 24 h. The method in brief: as §1
Test [4] in a line: Cytotoxicity against human Saos2 cells assessed as cell viability after 24 hrs by MTT assay. Type of test: functional, cell-based. The conditions noted are these: SAOS-2, 24 h. In a few lines:
as §1

The nature of test [5]: Cytotoxicity against human SKOV3 cells assessed as cell viability after 24 hrs by MTT assay. The conditions noted are these: SK-OV-3, 24 h. Type of test: functional, cell-based. The method in brief: as §1
Another test has as its system LoVo. Put plainly: Cytotoxicity against human LoVo cells assessed as cell viability after 24 hrs by MTT assay. The format is functional, cell-based. In a few lines:
as §1

The subject of another test is LNCaP. Put plainly: Cytotoxicity against human LNCAP cells assessed as cell viability after 24 hrs by MTT assay. The format is functional, cell-based. The method in brief:
as §1

The nature of test [6]: Cytotoxicity against human T24 cells assessed as cell viability after 24 hrs by MTT assay. Type of test: functional, cell-based. The conditions noted are these: T-24, 24 h. The method in brief:
as §1

The subject of another test is NCI-H1299. Put plainly: Cytotoxicity against human NCI-H1299 cells assessed as cell viability after 24 hrs by MTT assay. The format is functional, cell-based. The conditions noted are these: NCI-H1299, 24 h. The method in brief:
as §1

Test [7] in a line: Cytotoxicity against human PC3 cells assessed as cell viability after 24 hrs by MTT assay. The format is functional, cell-based. The conditions noted are these: PC-3, 24 h. In a few lines: as §1
Test [8] can be described thus: Cytotoxicity against human HL60 cells assessed as cell viability after 24 hrs by MTT assay. Type of test: functional, cell-based. The conditions noted are these: HL-60, 24 h. In a few lines:
as §1

With `C=C1[C@@H]2CC[C@]3(O)[C@@](CC[C@@H]4C(C)(C)CCC[C@]43C)(C2)[C@@H]1O`, the half-inhibitory concentration (IC50) (in the test on MDA-MB-231; in the test with K562; in test [1]; in [2]; in test [3]; in the test on DU-145) was above 50 µM throughout. Also, the concentration for half-maximal inhibition (IC50) (in test [4]; in test [5]; in the test on LoVo; in the test with LNCaP; in test [6]; with NCI-H1299) was above 50 µM each time. Besides, the IC50 in test [7] and in test [8] was above 50 µM each time.
With `C=C1C(=O)[C@@]23CC[C@@H]4[C@@](C)(CO)CCC[C@@]4(C)C2=CC[C@]1(O)C3`, the 50% inhibitory concentration (IC50) in the test on MDA-MB-231 was determined as 12.3 µM; with K562, 10.2 µM; in test [1], 4.4 µM; in test [2], 4.4 µM; in [3], 11.7 µM; with DU-145, 6.3 µM. Also, the IC50 in [4] was 7.8 µM; in test [5] it was 8.6 µM; in the test on LoVo, 9 µM; in the test with LNCaP, 11.6 µM; in test [6], 10.4 µM; in the test with NCI-H1299, 10.7 µM. Besides, the IC50 worked out at 5.5 µM in test [7] and 3.7 µM in [8].
As to `C=C1C(=O)[C@@]23CC[C@@H]4[C@@](C)(C=O)CCC[C@@]4(C)C2=CC[C@]1(O)C3`, the IC50 stood at 21.6 µM in the test on MDA-MB-231; 6.3 µM in the test with K562; 4.2 µM in test [1]; 4.4 µM in test [2]; 12.7 µM in [3]; 11.6 µM in the test with DU-145. In addition, the half-maximal inhibitory concentration (IC50) in test [4] was 7.3 µM; in test [5], 7.4 µM; in the test on LoVo it was 9.3 µM; in the test with LNCaP it was 9.5 µM; in [6] it was 5.9 µM; in the test on NCI-H1299, 12.2 µM. In addition, the IC50 in test [7] was found to be 11.4 µM; in test [8] it was 4.4 µM.
Turning to `C=C1C[C@]23C[C@H]1CC[C@H]2[C@]1(C)CCCC(C)(C)[C@H]1C[C@H]3O`, the IC50 (in the test on MDA-MB-231; in the test with K562; in test [1]; in [2]; in [3]; in the test on DU-145) was above 50 µM in each case. The half-maximal inhibitory concentration (IC50) (in [4]; in test [5]; in the test with LoVo; in the test on LNCaP; in [6]; in the test with NCI-H1299) was above 50 µM in each case. Moreover, the IC50 in test [7] and in test [8] was above 50 µM throughout.
For `C[C@@H]1C(=O)[C@H]2C[C@]1(O)CC1=C2[C@]2(C)CCC[C@](C)(C=O)[C@H]2CC1`, the IC50 (with MDA-MB-231; in the test on K562; in test [1]; in [2]; in test [3]; with DU-145) was above 50 µM each time. Besides, the IC50 (in [4]; in test [5]; with LoVo; in the test with LNCaP; in test [6]; in the test on NCI-H1299) was above 50 µM each time. The IC50 in [7] and in test [8] was above 50 µM throughout.
Regarding `C=C1C(=O)[C@@]23CC[C@@H]4[C@](C)(CO)CCC[C@@]4(C)C2=CC[C@]1(O)C3`, the IC50 stood at 15.5 µM with MDA-MB-231; 10.4 µM in the test on K562; 4.9 µM in test [1]; 13 µM in [2]; 13.2 µM in test [3]; 8.3 µM in the test on DU-145. Also, the IC50 in test [4] worked out at 15.8 µM; in test [5] it was 11.3 µM; in the test with LoVo, 18.4 µM; in the test with LNCaP, 12.8 µM; in test [6] it was 13.2 µM; in the test on NCI-H1299, 19 µM. Besides, the results for the 50% inhibitory concentration (IC50) in test [7] and in test [8] were 6.6 µM and 6.7 µM, respectively.
As to `C=C1C(O)[C@@]23CC[C@H]4[C@@](C)(CCC[C@@]4(C)C(=O)OCCN4CCN(C)CC4)[C@@H]2CC[C@]1(O)C3` (stereo partly specified), the 50% inhibitory concentration (IC50) (in the test on MDA-MB-231; in the test on K562; in test [1]; in [2]; in test [3]; in the test on DU-145) was above 50 µM each time. For the same compound, the IC50 (in test [4]; in test [5]; in the test with LoVo; in the test on LNCaP; in [6]; with NCI-H1299) was above 50 µM each time. Further, the IC50 in test [7] and in test [8] was above 50 µM in each case.
In the case of `C=C1[C@@H]2CC(=O)[C@H]3[C@]4(C)CCCC(C)(C)[C@H]4[C@@H](O)C[C@]3(C2)[C@@H]1O`, the concentration for half-maximal inhibition (IC50) (with MDA-MB-231; with K562; in test [1]; in test [2]; in test [3]; with DU-145) was above 50 µM in each case. Moreover, the half-maximal inhibitory concentration (IC50) (in test [4]; in [5]; in the test with LoVo; in the test with LNCaP; in test [6]; in the test with NCI-H1299) was above 50 µM throughout. Moreover, the concentration for half-maximal inhibition (IC50) in test [7] and in [8] was above 50 µM throughout.
Consider `C[C@H]1C(=O)[C@@]23CC[C@@H]4[C@@](C)(CO)CCC[C@@]4(C)C2=CC[C@]1(O)C3`, for which the 50% inhibitory concentration (IC50) (in the test on MDA-MB-231; with K562; in test [1]; in [2]; in test [3]; with DU-145) was above 50 µM each time. Also, the IC50 (in test [4]; in test [5]; in the test on LoVo; with LNCaP; in test [6]; with NCI-H1299) was above 50 µM throughout. The IC50 in test [7] and in test [8] was above 50 µM throughout.
`C[C@H]1C(=O)[C@@]23C[C@H](O)[C@@H]4[C@@](C)(CO)CCC[C@@]4(C)C2=CC[C@]1(O)C3`: the half-inhibitory concentration (IC50) (in the test with MDA-MB-231; with K562; in [1]; in test [2]; in test [3]; with DU-145) was above 50 µM throughout. In addition, the IC50 (in [4]; in test [5]; in the test on LoVo; in the test with LNCaP; in test [6]; in the test on NCI-H1299) was above 50 µM throughout. Besides, the IC50 in test [7] and in test [8] was above 50 µM throughout.
In the case of `C=C1C[C@]23C[C@H]1CC[C@H]2[C@@]1(C)[C@H](C[C@H]3OC(C)=O)C(C)(C)CC[C@@H]1O`, the half-inhibitory concentration (IC50) (in the test on MDA-MB-231; with K562; in test [1]; in test [2]; in test [3]; in the test with DU-145) was above 50 µM in each case. In addition, the half-inhibitory concentration (IC50) (in test [4]; in [5]; in the test on LoVo; in the test with LNCaP; in test [6]; in the test on NCI-H1299) was above 50 µM throughout. In addition, the IC50 in test [7] and in test [8] was above 50 µM in each case.
In the case of `C=C1C(=O)[C@@]23CC[C@@H]4[C@@](C)(CO)CCC[C@@]4(C)C2=CC[C@@H]1C3`, the concentration for half-maximal inhibition (IC50) amounted to 32 µM in the test with MDA-MB-231; 13.8 µM in the test with K562; 9.8 µM in test [1]; 20.3 µM in test [2]; 39.3 µM in test [3]; 31 µM in the test with DU-145. For the same compound, the IC50 in test [4] worked out at 14 µM; in test [5] it was 22.3 µM; with LoVo, 11.2 µM; in the test with LNCaP, 16.3 µM; in test [6], 17.7 µM; in the test with NCI-H1299, 14.5 µM. Further, the figures for the IC50 in test [7] and in test [8] were 21.5 µM and 4.7 µM, respectively.
On to `C=C1C(O)[C@@]23CC[C@H]4[C@@](C)(CCC[C@@]4(C)C(=O)OCCBr)[C@@H]2CC[C@]1(O)C3` (stereo partly specified), for which the IC50 (in the test on MDA-MB-231; in the test with K562; in [1]; in test [2]; in test [3]; in the test on DU-145) was above 50 µM throughout. The IC50 (in test [4]; in test [5]; in the test with LoVo; in the test on LNCaP; in test [6]; in the test on NCI-H1299) was above 50 µM each time. Besides, the IC50 in test [7] and in [8] was above 50 µM throughout.
For the compound `C=C1[C@@H]2CC[C@@H]3[C@@](CC[C@@H]4C(C)(C)CC[C@H](O)[C@]43C)(C2)[C@@H]1O`, the IC50 (with MDA-MB-231; with K562; in test [1]; in [2]; in [3]; in the test on DU-145) was above 50 µM each time. Further, the IC50 (in test [4]; in test [5]; in the test on LoVo; in the test on LNCaP; in test [6]; in the test with NCI-H1299) was above 50 µM each time. The half-maximal inhibitory concentration (IC50) in test [7] and in test [8] was above 50 µM throughout.

Usually IC50 stands for the concentration at which inhibition is half-maximal.
